{"source": "ChEMBL document CHEMBL1124965", "about": "“Synthesis and dopamine agonist properties of (+-)-trans-3,4,4a,10b-tetrahydro-4-propyl-2H,5H-[1]benzopyrano [4,3-b]-1,4-oxazin-9-ol and its enantiomers” (J Med Chem, 1990)", "key": {"Rattus norvegicus [1]": {"test_system": "Rattus norvegicus", "experiment": "Inhibition of gamma-butyrolactone-stimulated DOPA synthesis in the corpus striatum of rats (dose administered subcutaneously)", "format": "functional", "conditions": "sc", "procedure,_shortened": "(§1)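 Male Long-Evans rats dosed 30 min before GBL (750 mg/kg ip) plus decarboxylase inhibitor NSD 1015 (100 mg/kg ip); killed 30 min later. Striatal DOPA measured by HPLC with electrochemical detection. Expressed as percentage reversal versus GBL/NSD 1015-treated animals; N = 4–5.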"}, "Mus musculus": {"test_system": "Mus musculus", "experiment": "Inhibition of locomotor activity (LMA) in mice by the compound administered intraperitoneally.", "format": "functional", "procedure,_shortened": "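Spontaneous exploratory locomotor activity in mice after ip dosing; ED50 derived from four doses with at least three animals per dose.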"}, "Rattus norvegicus [2]": {"test_system": "Rattus norvegicus", "experiment": "Reversal of reserpine-induced depression in rat (dose administered subcutaneously) Values generated from three doses;5-10 rats were used per dose.", "format": "functional", "conditions": "sc", "procedure,_shortened": "(§2)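 Rats pretreated with reserpine 5 mg/kg 24 h before testing; drug given sc and reversal of spontaneous locomotor inhibition measured; ED50 derived from three doses with 5–10 rats per dose.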"}, "Rattus norvegicus [3]": {"test_system": "Rattus norvegicus", "experiment": "Inhibition of locomotor activity (LMA) in rats generated from four doses of 5-12 animals per dose (dose administered subcutaneously)", "conditions": "sc"}, "Rattus norvegicus [4]": {"test_system": "Rattus norvegicus", "experiment": "Inhibition of dopamine neuronal firing activity in the rat substantia nigra DA neutrons (2.2 mg/kg administered intraperitoneally)", "format": "functional", "procedure,_shortened": "(§3)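 Chloral hydrate-anesthetized rats; zona compacta DA cells recorded, identified by waveform and firing pattern, site confirmed histologically. Drug given ip via indwelling catheter. Baseline is the mean of the 2 min before injection; effect is the mean over the 1-min period of maximal inhibition; percent decrease, N = 3–4 cells.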"}, "Rattus norvegicus [5]": {"test_system": "Rattus norvegicus", "experiment": "Inhibition of gamma-butyrolactone-stimulated DOPA synthesis in the corpus striatum of rats (30 mg/kg administered intraperitoneally)", "format": "functional", "procedure,_shortened": "as §1"}, "Rattus norvegicus [6]": {"organism": "Rattus norvegicus", "experiment": "Inhibition of gamma-butyrolactone-stimulated DOPA synthesis in the corpus striatum of rats", "format": "functional", "procedure,_shortened": "as §1"}, "Rattus norvegicus [7]": {"test_system": "Rattus norvegicus", "experiment": "Inhibition of locomotor activity (LMA) in rats generated from four doses of 5-12 animals per dose (dose administered po)"}, "D(2) dopamine receptor [8]": {"molecular_target": "T1, D(2) dopamine receptor (Rattus norvegicus, UniProt P61169)", "T1 sequence (P61169 whole entry)": "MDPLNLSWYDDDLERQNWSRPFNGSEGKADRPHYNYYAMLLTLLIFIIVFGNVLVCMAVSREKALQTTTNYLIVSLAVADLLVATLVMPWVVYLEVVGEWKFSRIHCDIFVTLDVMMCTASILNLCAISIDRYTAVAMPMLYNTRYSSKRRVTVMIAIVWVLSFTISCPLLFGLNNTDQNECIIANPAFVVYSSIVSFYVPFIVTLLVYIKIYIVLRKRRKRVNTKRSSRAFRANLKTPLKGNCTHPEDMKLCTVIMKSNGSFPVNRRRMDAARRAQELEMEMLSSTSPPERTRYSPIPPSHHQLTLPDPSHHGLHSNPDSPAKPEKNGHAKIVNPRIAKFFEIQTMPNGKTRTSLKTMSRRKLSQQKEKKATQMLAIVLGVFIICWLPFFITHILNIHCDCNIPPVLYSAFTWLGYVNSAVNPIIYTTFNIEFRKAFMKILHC", "experiment": "Concentration inhibiting specific binding of [3H]haloperidol to Dopamine receptor D2 from rat striatal brain."}, "D(2) dopamine receptor [9]": {"molecular_target": "T1, D(2) dopamine receptor", "experiment": "Affinity for [3H]N-propylnorapomorphine (NPA) Dopamine receptor D2"}, "Rattus norvegicus [10]": {"test_system": "Rattus norvegicus", "experiment": "Reversal of reserpine-induced depression in rat (dose administered subcutaneously)", "format": "functional", "conditions": "sc", "procedure,_shortened": "as §2"}, "Rattus norvegicus [11]": {"test_system": "Rattus norvegicus", "experiment": "Inhibition of dopamine neuronal firing activity in the rat substantia nigra DA neutrons (0.25 mg/kg administered intraperitoneally)", "format": "functional", "procedure,_shortened": "as §3"}, "Rattus norvegicus [12]": {"test_system": "Rattus norvegicus", "experiment": "Inhibition of gamma-butyrolactone-stimulated DOPA synthesis in the corpus striatum of rats (2 mg/kg administered intraperitoneally)", "format": "functional", "procedure,_shortened": "as §1"}, "Rattus norvegicus [13]": {"test_system": "Rattus norvegicus", "experiment": "Reversal of reserpine-induced depression in rat (dose administered subcutaneously) Values generated from three doses; 5-10 rats were used per dose.", "conditions": "sc"}, "[14]": {"conditions": "Mus musculus, ip, read-out: ED50"}}, "note": "pIC50: −log10 of the molar value.", "data": [{"smiles": "CCCN(CCC)C1COc2ccc(O)cc2C1", "note": "(stereo not given)", "values": [{"measurement": "ED50", "setting": "Rattus norvegicus [1]", "value": 0.04, "unit": "mg/kg"}, {"measurement": "ED50", "setting": "Mus musculus; [14]", "value": 11.3, "unit": "mg/kg"}, {"measurement": "ED50", "setting": "Rattus norvegicus [2]", "value": 13.4, "unit": "mg/kg"}, {"measurement": "ED50", "setting": "Rattus norvegicus [3]", "value": 0.17, "unit": "mg/kg"}, {"measurement": "Decrease", "setting": "Rattus norvegicus [4]", "value": 100, "unit": "%"}, {"measurement": "Percent reversal of GBL-stimulated DOPA synthesis", "setting": "Rattus norvegicus [5]", "value": 100, "unit": "%"}]}, {"smiles": "CCCN1CCO[C@@H]2c3cc(O)ccc3OC[C@H]21", "values": [{"measurement": "ED50", "setting": "Rattus norvegicus [1]", "value": 0.03, "unit": "mg/kg"}, {"measurement": "Dose", "setting": "Rattus norvegicus [6]", "value": 100, "unit": "%"}, {"measurement": "ED50", "setting": "Rattus norvegicus [7]", "value": 5.8, "unit": "mg/kg"}, {"measurement": "ED50", "setting": "Mus musculus", "value": 5.4, "unit": "mg/kg"}, {"measurement": "pIC50", "setting": "D(2) dopamine receptor [8]", "value": 6.39}, {"measurement": "ED50", "setting": "Rattus norvegicus [3]", "value": 0.03, "unit": "mg/kg"}, {"measurement": "Decrease", "setting": "Rattus norvegicus [4]", "value": 100, "unit": "%"}, {"measurement": "pIC50", "setting": "D(2) dopamine receptor [9]", "value": 6.91}, {"measurement": "Percent reversal of GBL-stimulated DOPA synthesis", "setting": "Rattus norvegicus [5]", "value": 88.4, "unit": "%"}, {"measurement": "ED50", "setting": "Rattus norvegicus [10]", "value": 6.25, "unit": "mg/kg"}]}, {"smiles": "CCCN1CCO[C@H]2c3cc(O)ccc3OC[C@@H]21", "values": [{"measurement": "ED50", "setting": "Mus musculus; [14]", "value": "> 30", "unit": "mg/kg"}, {"measurement": "pIC50", "setting": "D(2) dopamine receptor [8]", "value": "< 4.00"}, {"measurement": "Decrease", "setting": "Rattus norvegicus [4]", "value": 9, "unit": "%"}, {"measurement": "Percent reversal of GBL-stimulated DOPA synthesis", "setting": "Rattus norvegicus [5]", "value": 0, "unit": "%"}]}, {"smiles": "CCCN1CCO[C@@H]2c3cc(O)ccc3OC[C@H]21", "note": "(racemic)", "values": [{"measurement": "ED50", "setting": "Mus musculus", "value": 11, "unit": "mg/kg"}, {"measurement": "pIC50", "setting": "D(2) dopamine receptor [8]", "value": 6.05}, {"measurement": "Decrease", "setting": "Rattus norvegicus [4]", "value": 99, "unit": "%"}, {"measurement": "Percent reversal of GBL-stimulated DOPA synthesis", "setting": "Rattus norvegicus [5]", "value": 61.8, "unit": "%"}]}, {"smiles": "CN1CCc2cccc3c2[C@H]1Cc1ccc(O)c(O)c1-3", "note": "[APOMORPHINE]", "values": [{"measurement": "ED50", "setting": "Rattus norvegicus [1]", "value": 0.06, "unit": "mg/kg"}, {"measurement": "ED50", "setting": "Mus musculus; [14]", "value": 0.3, "unit": "mg/kg"}, {"measurement": "Decrease", "setting": "Rattus norvegicus [11]", "value": 100, "unit": "%"}, {"measurement": "ED50", "setting": "Rattus norvegicus [3]", "value": 0.021, "unit": "mg/kg"}, {"measurement": "Increase", "setting": "Rattus norvegicus [12]", "value": 100, "unit": "%"}, {"measurement": "ED50", "setting": "Rattus norvegicus [13]", "value": 0.096, "unit": "mg/kg"}]}]}
